Measured values: paper PMC2755535 (Archives of toxicology, 2009)

Tests used:
[1] = tested on: copper zinc superoxide dismutase (CuZnSOD); experiment: CuZnSOD activity in liver and uterus; assay type: in vivo, female Sprague-Dawley rats; settings: Figure 4
[2] = tested on: reduced to oxidized glutathione; experiment: Total and oxidized glutathione; assay type: in vivo, female Sprague-Dawley rats; settings: data not shown
Method in brief: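 Female Sprague-Dawley rats were gavaged for 21 days (5 days/week) with test compound at 5.0 mg/kg in corn oil (n=9), vehicle (n=9), or a reference peroxisome proliferator at 7.5 mg/kg/day (n=8), then killed by CO2. Liver and uterus aliquots were homogenized immediately in 5% 5-sulfosalicylic acid. Total and oxidized glutathione were measured by enzymatic recycling, and the GSH:GSSG ratio was derived.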

GPx-1 = GPx-1 activity; assay type: in vivo, female Sprague-Dawley rats; settings: Figure 6
Method in brief: (§1)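 Rats were dosed orally for 21 days (5 days/week) with test compound at 5.0 mg/kg/day in corn oil, with vehicle, or with a positive control. Liver and uterus homogenates were assayed in a coupled glutathione reductase/NADPH system, reading NADPH decrease at 340 nm. H2O2 was the substrate for GPx-1 and cumene hydroperoxide for total GPx. Results are milliunits/mg Lowry protein, analysed by ANOVA and Dunnett's test (p<0.05).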

[3] = tested on: Manganese superoxide dismutase (MnSOD); experiment: MnSOD activity in liver and uterus; assay type: in vivo, female Sprague-Dawley rats; settings: Figure 4; for MnSOD activity in the liver, change versus control: ciprofibrate p = 0.07
[4] = tested on: Thiobarbituric acid reactive substances (TBARS); experiment: TBARS in whole liver homogenate; assay type: in vivo, female Sprague-Dawley rats; settings: data not shown
Method in brief: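 Female Sprague-Dawley rats were gavaged once daily, 5 days/week for 21 days. Groups: test compound at 5.0 mg/kg in corn oil (2 mL/kg, n=9), corn-oil vehicle (n=9), or a reference peroxisome proliferator at 7.5 mg/kg/day in water/methylcellulose (n=8). Euthanasia was 3 days (1 day for the reference agent) after the last dose. TBARS were measured fluorometrically in whole liver homogenate.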

Catalase = Catalase activity in liver and uterus; assay type: in vivo, female Sprague-Dawley rats; settings: Figure 5
Method in brief: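 Female Sprague-Dawley rats were gavaged once daily, 5 days/week for 21 days, with test compound at 5.0 mg/kg in corn oil (2 mL/kg) or with vehicle. A positive control peroxisome proliferator was given at 7.5 mg/kg/day in water/methylcellulose. H2O2 was added to liver or uterus homogenate in potassium phosphate buffer (pH 7.8), and H2O2 loss at 240 nm was followed for 2 min. Results are milli-k units/mg Lowry protein, compared by ANOVA with Dunnett's test.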

[5] = assay type: in vivo, female Sprague-Dawley rats; settings: oral 21 days, N-EtFOSE 5.0 mg/kg or ciprofibrate 7.5 mg/kg/day
[6] = tested on: peroxisomal acyl Co-A oxidase (AOX); experiment: Peroxisomal acyl Co-A oxidase activity in liver homogenates; assay type: in vivo, female Sprague-Dawley rats; settings: for AOX activity in liver, change versus control (significance): Figure 3; for Increase of peroxisomal AOX activity in liver compared to control: oral 21 days, N-EtFOSE increase p = 0.35
[7] = Histopathological evaluation of H&E stained liver and uterus sections; assay type: in vivo, female Sprague-Dawley rats
Total GPx = Total GPx activity; assay type: in vivo, female Sprague-Dawley rats; settings: Figure 6
Method in brief: as §1

total SOD = experiment: Total SOD activity in liver and uterus; assay type: in vivo, female Sprague-Dawley rats; settings: Figure 4
[8] = Levels of N-EtFOSE and metabolites in liver and serum; assay type: in vivo, female Sprague-Dawley rats; settings: for %TD in Serum (× 10^-3) / %TD in Serum: assuming serum volume of 4.86 mL/100 mg; for Liver: serum ratio: N-EtFOSE-treated female rats, mean
[9] = sheep; ref Vitayavirasuk and Bowen, 1999; cited from earlier work
[10] = rat, in vivo; cited from earlier work
[11] = human blood; ref Kärrman et al., 2006b; cited from earlier work
[12] = sheep, in vivo; cited from earlier work
[13] = rat, in vivo; cited from earlier work; remark: listed apart in the source
[14] = percentage of the total N-EtFOSE dose
[15] = percentage of the total N-EtFOSE dose, recovery adjusted

| Structure (SMILES) | CuZnSOD activity in the liver, change versus control [1] | CuZnSOD activity in the uterus, change versus control [1] | GSH:GSSG ratio in the liver [2] | GSH:GSSG ratio in the uterus [2] | GPx-1 activity in the liver, change versus control (GPx-1) | GPx-1 activity in the uterus, change versus control (GPx-1) | MnSOD activity in the liver, change versus control [3] | MnSOD activity in the uterus, change versus control [3] | TBARS in the liver [4] | Catalase activity in the liver, change versus control (Catalase) | Catalase activity in the uterus, change versus control (Catalase) | Survival and clinical signs of toxicity [5] | Ratio of Organ Weight to Body Weight, Spleen ([5]; mean ± SD) | AOX activity in liver, change versus control (significance) [6] | Increase of peroxisomal AOX activity in liver compared to control [6] | Total GPx activity in the liver, change versus control (Total GPx) | Total GPx activity in the uterus, change versus control (Total GPx) | %TD in Serum (× 10^-3) [8, 14] | %TD in Liver [8, 15] | Liver: serum ratio [8] | other results |
| --- | --- | --- | --- | --- | --- | --- | --- | --- | --- | --- | --- | --- | --- | --- | --- | --- | --- | --- | --- | --- | --- |
| CC(C)(Oc1ccc(C2CC2(Cl)Cl)cc1)C(=O)O (stereo not shown) [Ciprofibrate, reference compound] | not significant effect | increased | Neither N-EtFOSE nor ciprofibrate had an effect | Neither N-EtFOSE nor ciprofibrate had an effect | significantly decreased | decreased only in the liver | tended to be increased | significantly decreased | Neither N-EtFOSE nor ciprofibrate had an effect | not significantly altered | did not alter | no clinical findings | 2.5 ± 0.2 % (× 10^-3) | significant increase | 300 fold | significantly decreased | significantly decreased |  |  |  | Organ weight, Kidney ([5]; mean ± SD): 1.69 ± 0.05 g; Organ weight, Liver ([5]; mean ± SD): 13 ± 0.97 g; Organ weight, Spleen ([5]; mean ± SD): 0.58 ± 0.04 g; Organ weight, Uterus ([5]; mean ± SD): 0.31 ± 0.06 g; Ratio of Organ Weight to Body Weight, Liver ([5]; mean ± SD): 5.9 ± 0.3 %; Histopathological evaluation of H&E stained liver and uterus slices ([7]; oral 21 days, data not shown): did not reveal pathological changes; Total SOD activity in the liver, change versus control (total SOD): not significant effect; Total SOD activity in the uterus, change versus control (total SOD): did not significantly alter |
| NS(=O)(=O)C(F)(F)C(F)(F)C(F)(F)C(F)(F)C(F)(F)C(F)(F)C(F)(F)C(F)(F)F [FOSA, perfluorooctanesulfonamide] |  |  |  |  |  |  |  |  |  |  |  |  |  |  |  |  |  | 25.3 ± 6.1 (× 10^-3) %TD (× 10^-3) | 0.29 ± 0.06 %TD |  | Kp at 3 days after the last dose ([8]; female, Sprague-Dawley, rat, in vivo): 10.1; plasma-to-whole blood ratio [9]: 0.04; half-life [10]: approximately 100 hours; mean plasma-to-whole blood ratio [11]: 0.2; elimination phase half-life [12]: 63.4 h |
| O=S(=O)(NCCO)C(F)(F)C(F)(F)C(F)(F)C(F)(F)C(F)(F)C(F)(F)C(F)(F)C(F)(F)F [FOSE, perfluorooctanesulfonamidoethanol] |  |  |  |  |  |  |  |  |  |  |  |  |  |  |  |  |  | 0.07 ± 0.03 (× 10^-3) %TD (× 10^-3) |  | 6.4 | %TD in Liver (× 10^-3) [8, 15]: 0.58 ± 0.35 (× 10^-3) %TD (× 10^-3) |
| CCN(CC(=O)O)S(=O)(=O)C(F)(F)C(F)(F)C(F)(F)C(F)(F)C(F)(F)C(F)(F)C(F)(F)C(F)(F)F [N-EtFOSAA, N-ethyl perfluorooctanesulfonamidoacetate] |  |  |  |  |  |  |  |  |  |  |  |  |  |  |  |  |  |  | 0.43 ± 0.13 %TD | 1.3 | %TD in Serum [8, 14]: 0.38 ± 0.17 %TD |
| CCN(CCO)S(=O)(=O)C(F)(F)C(F)(F)C(F)(F)C(F)(F)C(F)(F)C(F)(F)C(F)(F)C(F)(F)F [N-EtFOSE, N-Ethyl perfluorooctanesulfonamidoethanol] | significantly increased | significantly increased | Neither N-EtFOSE nor ciprofibrate had an effect | Neither N-EtFOSE nor ciprofibrate had an effect | No significant change | no effect | significantly increased | only exception | Neither N-EtFOSE nor ciprofibrate had an effect | not significantly altered | significantly increased | no clinical findings | 2.7 ± 0.2 % (× 10^-3) | did not reach statistical significance | 16 fold | No significant change | significant decrease | 0.42 ± 0.20 (× 10^-3) (n=5) %TD (× 10^-3) |  |  | Ratio of Organ Weight to Body Weight, Kidney ([5]; mean ± SD): 6.8 ± 0.4%; Ratio of Organ Weight to Body Weight, Uterus ([5]; mean ± SD): 1.6 ± 0.3%; Uncorrected N-EtFOSE level in the liver ([8]; rat, in vivo): c Corrected N-EtFOSE levels in the liver are not reported because of the poor recovery rate (2.5±1%); uncorrected N-EtFOSE levels group were low, with 4.6 ± 4.7 ppb in N-EtFOSE-treated animals and 7.8 ± 1.3 ppb in control animals.; Histopathological evaluation of H&E stained liver and uterus slices ([7]; rat, in vivo, po): did not reveal pathological changes; Doses causing a reduced body weight gain in pregnant rats [13]: > 5 mg/kg body weight/day; Total SOD activity in the liver, change versus control (total SOD): significantly increased; Total SOD activity in the uterus, change versus control (total SOD): significantly increased |
| O=S(=O)(O)C(F)(F)C(F)(F)C(F)(F)C(F)(F)C(F)(F)C(F)(F)C(F)(F)C(F)(F)F [PFOS, perfluorooctane sulfonic acid] |  |  |  |  |  |  |  |  |  |  |  |  |  |  |  |  |  |  | 6.23 ± 0.95 %TD | 2.3 | %TD in Serum [8, 14]: 3.86 ± 0.86 %TD; Share of the total N-EtFOSE dose in the serum and liver ([8]; serum plus liver): approximately 9.5±1.2% |
